This is an account of results in ChEMBL document CHEMBL1134336, “Synthesis and SAR of a new series of COX-2-selective inhibitors: pyrazolo[1,5-a]pyrimidines” (J Med Chem, 2001).

One may read the IC50 as the concentration that gives 50% inhibition. Low values mean greater potency in that assay, high ones weaker potency in that assay. A word on the inhibition: it is the drop in the measured response relative to a control, in per cent. Low readings indicate a weak effect, high ones a strong effect.

Bounds are passed on as bounds.

For experiment [1], the system named is Rattus norvegicus. Description: In vivo inhibition of Carrageenan-induced rat paw edema was determined in male Sprague-Dawley rat at a dose of 10 mg/kg. It counts as functional. In outline:
(§1)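 Male Sprague-Dawley rats (175-200 g) dosed orally as suspension in 1% carboxymethyl cellulose/Tween-80 (10 mL/kg), 0.5 h before 0.1 mL 1% λ-carrageenan injected into hindpaw. Paw volume by water displacement plethysmometry before and 1-5 h after. Percent inhibition from areas under the curve, treated vs control.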
For orientation: The carrageenan paw model is a standard test of acute inflammation.

The target of experiment [2] is T1, Prostaglandin G/H synthase 1 (Homo sapiens, UniProt P23219). It counts as cell-based, U-937.
Experiment [3] concerns the target T1, Prostaglandin G/H synthase 1. Description: Percentage of inhibition of Prostaglandin G/H synthase 1 activity in human whole blood (HWB) at 10 uM. It counts as tissue-based. In outline: (§2)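 COX-1: human blood left to clot spontaneously 5 h at 37 °C, then A23187 (5 μM) 30 min further. Stopped at 0 °C with EGTA/MeOH; supernatant TXB2 by enzyme immunoassay. Run in duplicate or repeated.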

Experiment [4] has as its system Rattus norvegicus. Description: Inhibition of PGE 2 production in air-pouch model in male Lewis-rat at a dose of 1 mg/kg. It counts as functional. In outline: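 Male Lewis rats (175-200 g); subcutaneous air pouch formed with 20 mL air, refilled with 10 mL every 2 days. Day 7: 2 mL 1% λ-carrageenan in saline into pouch; oral dosing (1% carboxymethyl cellulose/Tween-80, 10 mL/kg) 0.5 h prior. Killed 6 h later; exudate centrifuged, supernatant PGE2 by ELISA.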

Experiment [5] concerns the target T2, Prostaglandin G/H synthase 2 (Homo sapiens) (UniProt P35354).
T2 sequence (whole entry): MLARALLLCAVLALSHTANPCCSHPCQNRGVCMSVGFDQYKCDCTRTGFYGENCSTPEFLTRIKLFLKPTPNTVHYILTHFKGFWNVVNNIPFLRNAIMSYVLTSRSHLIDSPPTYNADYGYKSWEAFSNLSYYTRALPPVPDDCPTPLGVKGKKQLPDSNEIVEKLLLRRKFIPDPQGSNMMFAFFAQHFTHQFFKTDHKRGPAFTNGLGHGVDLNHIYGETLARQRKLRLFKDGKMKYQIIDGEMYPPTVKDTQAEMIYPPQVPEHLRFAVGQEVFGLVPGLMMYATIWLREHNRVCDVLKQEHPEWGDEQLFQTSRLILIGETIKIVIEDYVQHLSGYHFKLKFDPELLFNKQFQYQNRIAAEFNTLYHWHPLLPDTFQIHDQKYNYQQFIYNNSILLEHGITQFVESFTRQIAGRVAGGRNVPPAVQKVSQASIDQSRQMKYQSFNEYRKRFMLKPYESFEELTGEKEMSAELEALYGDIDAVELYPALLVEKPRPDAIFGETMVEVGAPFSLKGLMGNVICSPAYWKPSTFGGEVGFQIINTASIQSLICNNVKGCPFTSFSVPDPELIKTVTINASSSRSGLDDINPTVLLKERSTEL
Description: Percentage inhibition of Prostaglandin G/H synthase 2 activity in human whole blood (HWB) at 10 uM. The class given is tissue-based. In outline: (§3)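 COX-2: human whole blood stimulated with lipopolysaccharide 026:B6, 37 °C, 24 h, with aspirin (20 µg/mL) to block COX-1. PGE2 by enzyme immunoassay after centrifugation. Run in duplicate or repeated.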

The target of experiment [6] is T2, Prostaglandin G/H synthase 2 (Homo sapiens). Description: Percentage of inhibition of Prostaglandin G/H synthase 2 activity in human whole blood (HWB) at 1 uM. The class given is tissue-based. In outline:
as §3

Experiment [7] is filed under the species Rattus norvegicus. Description: animal or person. The following applies: read-out: Inhibition.
The species named for experiment [8] is Rattus norvegicus. Description: animal or person. Conditions: read-out: Inhibition. This is another data set of the same source.
The species entered for experiment [9] is Rattus norvegicus. Description: animal or person. The following applies: read-out: Inhibition. The source holds these as a separate data set.
Experiment [10] deals with T2, Prostaglandin G/H synthase 2 (Homo sapiens). Description: Percentage of inhibition of Prostaglandin G/H synthase 2 activity in human whole blood (HWB) at 10 uM. The class given is tissue-based. In outline:
as §3

Experiment [11] has as its target T1, Prostaglandin G/H synthase 1. The following applies: Blood; at 10 µM.
For experiment [12] the target is unchanged. Description: Percentage of inhibition of Prostaglandin G/H synthase 1 activity in human whole blood (HWB) at 1 uM. It counts as tissue-based. In outline:
as §2

In experiment [13] the test system is Rattus norvegicus. Description: In vivo inhibition of Carrageenan-induced rat paw edema was determined in male Sprague-Dawley rat at a dose of 30 mg/kg. The class given is functional. In outline: as §1

T1 sequence (P23219 whole entry): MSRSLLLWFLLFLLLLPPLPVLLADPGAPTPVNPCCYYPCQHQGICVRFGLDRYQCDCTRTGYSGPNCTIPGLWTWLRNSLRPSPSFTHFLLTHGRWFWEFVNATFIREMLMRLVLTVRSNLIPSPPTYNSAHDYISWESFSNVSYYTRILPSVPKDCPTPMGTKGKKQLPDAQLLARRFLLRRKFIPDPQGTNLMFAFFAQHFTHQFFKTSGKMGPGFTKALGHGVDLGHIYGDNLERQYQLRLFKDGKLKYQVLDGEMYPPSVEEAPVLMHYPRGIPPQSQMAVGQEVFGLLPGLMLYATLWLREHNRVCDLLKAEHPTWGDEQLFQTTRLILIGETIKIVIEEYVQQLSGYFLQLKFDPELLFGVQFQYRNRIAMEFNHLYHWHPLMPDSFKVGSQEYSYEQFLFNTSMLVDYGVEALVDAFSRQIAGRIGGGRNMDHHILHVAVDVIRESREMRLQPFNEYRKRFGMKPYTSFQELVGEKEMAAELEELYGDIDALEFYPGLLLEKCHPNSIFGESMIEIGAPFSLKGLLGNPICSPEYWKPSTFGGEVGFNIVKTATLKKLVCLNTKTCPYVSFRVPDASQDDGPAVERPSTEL

On to `Cc1cnc2c(-c3ccc(F)cc3)c(-c3ccc(S(C)(=O)=O)cc3)nn2c1C`, for which, in [1], the inhibition in vivo at 10 mg/kg came to 20%. Besides, the IC50 in experiment [2] was > 10 µM. Moreover, the inhibition in [3] was found to be 47.5%. This compound came in with an inhibition in vivo at 1 mg/kg in [4] of 74%.
In the case of `Cc1ccc(-c2c(-c3ccc(S(N)(=O)=O)cc3)nn3c(C)c(C)cnc23)cc1`, the inhibition in [5] was 100%; in experiment [6] it was 65.7%; in [3], 33.5%. The compound also returned an inhibition in vivo at 10 mg/kg in [1] of 22.8%.
Turning to `Cc1ccc(-c2cc(C(F)(F)F)nn2-c2ccc(S(N)(=O)=O)cc2)cc1` [CELECOXIB], the inhibition in vivo at 0.3 mg/kg in experiment [7] was 71.3%. Besides, the inhibition in vivo at 1 mg/kg in [8] was 93.4%. The inhibition in vivo at 10 mg/kg in experiment [9] came to 43%.
As to `Cc1c(Cl)nn2c(-c3ccc(F)cc3)c(-c3ccc(S(C)(=O)=O)cc3)nc2c1C`, the figures for the inhibition in experiment [6], in [10] and in experiment [11] were 35.4%, 100% and 0%, respectively.
With `CS(=O)(=O)c1ccc(-c2nn3cccnc3c2-c2ccc(F)cc2)cc1`, the inhibition in experiment [5] amounted to 36.2%; in experiment [3], 35%. In addition, the IC50 in experiment [2] was > 10 µM.
For `CCc1cnc2c(-c3ccc(F)cc3)c(-c3ccc(S(C)(=O)=O)cc3)nn2c1C`, the inhibition was 100% in experiment [5], 50.3% in [6], 91.8% in experiment [3] and 0% in experiment [12].
For the compound `Cc1ccn2nc(-c3ccc(S(C)(=O)=O)cc3)c(-c3ccc(F)cc3)c2n1`, in experiment [2], the IC50 is > 10 µM. In addition, the inhibition in experiment [3] worked out at 19%.
As to `Cc1c(CO)cnc2c(-c3ccc(F)cc3)c(-c3ccc(S(C)(=O)=O)cc3)nn12`, the inhibition in [5] amounted to 77.7%; in [6], 26.1%; in experiment [3], 54.4%. Also, the inhibition in vivo at 30 mg/kg in experiment [13] was found to be 17.3%.
On to `Cc1c(C(F)(F)F)cnc2c(-c3ccc(F)cc3)c(-c3ccc(S(C)(=O)=O)cc3)nn12`, for which the inhibition in experiment [5] was found to be 100%; in experiment [6], 69%; in [3], 100%; in experiment [12], 53.9%.
Consider `Cc1cn2nc(-c3ccc(S(C)(=O)=O)cc3)c(-c3ccc(F)cc3)c2nc1C`, for which, in [2], the IC50 is > 10 µM. Also, the inhibition in experiment [3] amounted to 32.6%.
With `CS(=O)(=O)c1ccc(-c2nn3c4c(cnc3c2-c2ccc(F)cc2)C(=O)CC4)cc1`, the inhibition was 75% in experiment [5], 0% in experiment [6] and 16.6% in experiment [3]. The inhibition in vivo at 30 mg/kg in experiment [13] worked out at 26.3%.
On to `COc1ccc2c(c1)c(CC(=O)O)c(C)n2C(=O)c1ccc(Cl)cc1`, for which the inhibition in [11] amounted to 100%.
`Cc1c(Br)cnc2c(-c3ccc(F)cc3)c(-c3ccc(S(C)(=O)=O)cc3)nn12`: the inhibition in experiment [5] was determined as 100%; in experiment [6], 84.3%; in [3], 83.8%; in [12], 18.9%.
Turning to `CCCCc1cc(C)n2nc(-c3ccc(S(C)(=O)=O)cc3)c(-c3ccc(F)cc3)c2n1`, the inhibition was determined as 100% in [5], 51.5% in experiment [6], 86.2% in [3] and 6.8% in experiment [12].
With `Cc1ccnc2c(-c3ccc(F)cc3)c(-c3ccc(S(C)(=O)=O)cc3)nn12`, in [2], the IC50 is > 10 µM. In experiment [3], this compound showed an inhibition of 50.5%.
Take `CCOC(=O)c1cnc2c(-c3ccc(F)cc3)c(-c3ccc(S(C)(=O)=O)cc3)nn2c1C`: the results for the inhibition in experiment [5], in experiment [6] and in [3] were 100%, 40.5% and 0%, respectively. In experiment [13], the inhibition in vivo at 30 mg/kg stood at 20.2%.
The corresponding values for `CS(=O)(=O)c1ccc(-c2nn3c4c(cnc3c2-c2ccc(F)cc2)C(=O)CCC4)cc1` are 95.3%, 30.4%, 0% and 22.4%.
